# In the M2OR odorant receptor database:
# Molecular target: T1, OR2M3 (Homo sapiens) (UniProt Q8NG83)
# T1 sequence (whole entry): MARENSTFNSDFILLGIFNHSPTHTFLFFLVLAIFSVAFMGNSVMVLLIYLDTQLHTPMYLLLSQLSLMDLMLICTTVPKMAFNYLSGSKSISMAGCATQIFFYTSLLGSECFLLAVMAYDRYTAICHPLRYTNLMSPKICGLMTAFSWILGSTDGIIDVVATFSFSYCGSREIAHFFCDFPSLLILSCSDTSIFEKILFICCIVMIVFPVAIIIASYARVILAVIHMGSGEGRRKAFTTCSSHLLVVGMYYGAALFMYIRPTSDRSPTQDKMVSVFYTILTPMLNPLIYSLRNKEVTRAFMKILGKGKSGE
# Conditions: stereoisomer not certain
# How it was run: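 Transient luciferase assays in mammalian cell lines were common, though methods varied by source. The values come from published papers and their supplementary material, with extra details from the original authors when needed. Responsive refers to a measured signal the original authors judged statistically different from baseline, and non-responsive (inactive) to the remainder.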
# 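Note: active if original authors judged signal statistically different from baseline.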
row,SMILES,odorant receptor agonist call
1,C=C(C)c1ccc(C)cc1,inactive
2,CCCCCCC=CC=O,inactive
3,Cc1cccc(O)c1,inactive
4,CCCCC(CC)CCC(=O)O (stereo unspecified),inactive
5,CSC,inactive
6,CSCSC,inactive
7,CC(C)CCCCCCCCCCC=O,inactive
8,CCCCCC1CCCC(=O)O1 (stereo unspecified),inactive
9,COC(=O)C(C)C,inactive
10,CC=CC(=O)C1=C(C)CCCC1(C)C,inactive
11,C=CC(=O)CCCCC,inactive
12,CCC(S)C(C)=O (stereo unspecified),inactive
13,CCC=CCCC=CCO,inactive
14,CCCC(=O)C(C)CC (stereo unspecified),inactive
15,CC1=CCC(C(C)(C)S)CC1 (stereo unspecified),inactive
16,COc1nccnc1C(C)C,inactive
17,COC1=C(C)OC(C)C1=O (stereo unspecified),inactive
18,OCCc1ccccc1,inactive

row,SMILES,odorant receptor agonist call
1,CC=O,inactive
2,CCCCC(=O)OCC,inactive
3,CC(=O)C(C)O (stereo unspecified),inactive
4,CCCCCC=CC=O,inactive
5,CCCCC=CC=CC=O,inactive
6,COc1ccc2ccc(=O)oc2c1,inactive
7,CCC=CCCC=CC=O,inactive
8,COC(=O)C=Cc1ccccc1,inactive
9,CCCC(=O)OC,inactive
10,C=C1CCC2(C(C)C)CC12 (stereo unspecified),inactive
11,CC(=O)OCCc1ccccc1,inactive
12,CCCCC1CCC(=O)O1 (stereo unspecified),inactive
13,CCCC(=O)OCC,inactive
14,CCCCCCC1CCC(=O)O1 (stereo unspecified),inactive
15,CCCCCc1ccccn1,inactive
16,Cc1occc1S,inactive
17,CC=Cc1ccc(OC)cc1,inactive
18,O=C(O)C=Cc1ccc(O)cc1,inactive
